# In ChEMBL document CHEMBL2440007, “Design, synthesis and biological evaluation of N2,N4-disubstituted-1,1,3-trioxo-2H,4H-pyrrolo[1,2-b][1,2,4,6]thiatriazine derivatives as HIV-1 NNRTIs” (Bioorg Med Chem, 2013):
# Legend:
# [1] = Selectivity index, ratio of CC50 for human MT4 cells to EC50 for HIV-1 3B infected in human MT4 cells; format: toxicity, cell-based; conditions: read-out: Ratio CC50/EC50
# Summary of the method: (§1)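 Ratio CC50/EC50. Both values come from MTT viability of MT-4 cells read 5 days after infection with HIV-1 IIIB or HIV-2 ROD, or after mock infection for CC50.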
# [2] = Cytotoxicity against human MT4 cells after 5 days by MTT assay; format: cell-based
# Summary of the method: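 Mock-infected MT-4 cells (6 × 10⁵ cells/mL) were exposed to serial fivefold compound dilutions. Viability was measured by MTT after 5 days.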
# [3] = test system: Human immunodeficiency virus 1; test: Antiviral activity against HIV1; format: functional, organism-based
# [4] = test system: Human immunodeficiency virus 2; test: Antiviral activity against HIV2 ROD infected in human MT4 cells assessed as protection against viral-induced cytotoxicity after 5 days by MTT assay; format: functional, organism-based; conditions: Human immunodeficiency virus 2, ISOLATE ROD, MT4, 120 h
# Summary of the method: (§2)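 MT-4 cells were infected with HIV-1 IIIB or HIV-2 ROD stock at 100–300 CCID50 and exposed to serial fivefold compound dilutions, with untreated virus-infected and mock-infected controls. Cell viability was read by MTT after 5 days.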
# [5] = test system: Human immunodeficiency virus 1; test: Antiviral activity against HIV1 3B infected in human MT4 cells assessed as protection against viral-induced cytotoxicity after 5 days by MTT assay; format: functional, organism-based; conditions: Human immunodeficiency virus 1, 3B, MT4, 120 h; summary of the method: as §2
# [6] = Selectivity index, ratio of CC50 for human MT4 cells to EC50 for HIV-2 ROD infected in human MT4 cells; format: toxicity, cell-based; conditions: read-out: Ratio CC50/EC50; summary of the method: as §1
# [7] = target: Human immunodeficiency virus type 1 reverse transcriptase (Human immunodeficiency virus 1, UniProt Q72547); test: Inhibition of HIV1 reverse transcriptase assessed as inhibition of biotinylated dUTP incorporation after 1 hr by ELISA
# Summary of the method: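 Kit-based colorimetric ELISA. HIV-1 RT was incubated with template and DIG-dUTP, biotin-dUTP and dTTP, with or without inhibitor, for 1 h at 37 °C. Product was captured on streptavidin plates for 1 h at 37 °C, then anti-DIG-POD for 1 h at 37 °C, and ABTS was developed at 25 °C. A405 was read and percent inhibition calculated.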
EC50 [3] [µM],IC50 [7] [µM],SMILES,selectivity ratio [1],CC50 at 120 h [2] [µM],EC50 [4] [µM],EC50 [5] [µM],selectivity ratio [6]
,,N#CCN1C(=O)N(Cc2ccccc2)S(=O)(=O)c2cscc21,559,503,,,
0.01,,O=C1N(Cc2ccccc2Cl)c2cscc2S(=O)(=O)N1Cc1ccccc1,> 119,> 119,,,
,,C=CCN1C(=O)N(Cc2ccccc2)S(=O)(=O)n2cccc21,> 1,> 802,> 802,> 802,< 1
> 20,,Cn1ncc2c1N(Cc1ccccc1Cl)S(=O)(=O)N(Cc1ccccc1)C2=O,,,,,
> 300,,Cn1ncc2c1S(=O)(=O)N(Cc1ccccc1)C(=O)N2Cc1ccccc1Cl,,,,,
,,CC(C)=CCN1C(=O)N(Cc2ccccc2)S(=O)(=O)n2cccc21,9,226,> 226,25,< 1
,,O=C1N(Cc2ccccc2)c2cccn2S(=O)(=O)N1Cc1cccc(F)c1,6,288,> 324,52,1
,58.3,N#Cc1ccccc1CN1C(=O)N(Cc2cccc(F)c2)S(=O)(=O)n2cccc21,> 55,> 305,> 305,5.6,1
,,O=C1N(Cc2ccccc2Cl)c2cccn2S(=O)(=O)N1Cc1cccc(F)c1,21,231,> 262,11,< 1
,,O=C1N(Cc2ccccc2Br)c2cccn2S(=O)(=O)N1Cc1cccc(F)c1,> 9,> 269,> 269,29,1
,,O=C1N(Cc2cccc(Cl)c2)c2cccn2S(=O)(=O)N1Cc1cccc(F)c1,29,208,> 212,7.2,< 1
,,O=C1N(Cc2ccc(Cl)cc2Cl)c2cccn2S(=O)(=O)N1Cc1cccc(F)c1,< 1,249,> 275,> 249,1
,,N#CCN1C(=O)N(Cc2cccc(F)c2)S(=O)(=O)n2cccc21,5,172,> 187,34,< 1
,,N#Cc1ccccc1CN1C(=O)N(Cc2cccc(Cl)c2)S(=O)(=O)n2cccc21,> 33,> 293,> 293,8.9,1
,,O=C1N(Cc2ccc(Cl)cc2Cl)c2cccn2S(=O)(=O)N1Cc1cccc(Cl)c1,< 1,251,> 265,> 251,1
,,O=C1N(Cc2ccccc2Cl)c2cccn2S(=O)(=O)N1Cc1cccc(Br)c1,> 14,> 260,> 260,18,1

EC50 [3] [µM],IC50 [7] [µM],SMILES,selectivity ratio [1],CC50 at 120 h [2] [µM],EC50 [4] [µM],EC50 [5] [µM],selectivity ratio [6]
,,O=C1N(Cc2ccc(Cl)cc2Cl)c2cccn2S(=O)(=O)N1Cc1cccc(Br)c1,,> 243,> 243,> 243,1
,,O=C1N(Cc2ccccc2)c2cccn2S(=O)(=O)N1Cc1ccccc1,5,196,> 267,43,< 1
,56.9,N#Cc1ccccc1CN1C(=O)N(Cc2ccccc2)S(=O)(=O)n2cccc21,> 63,> 318,> 318,5.1,1
,,N#Cc1cccc(CN2C(=O)N(Cc3ccccc3)S(=O)(=O)n3cccc32)c1,> 49,> 318,> 318,6.5,1
,,O=C1N(Cc2ccccc2Cl)c2cccn2S(=O)(=O)N1Cc1ccccc1,12,291,> 311,23,1
,,O=C1N(Cc2ccccc2Br)c2cccn2S(=O)(=O)N1Cc1ccccc1,8,226,> 226,30,< 1
,,O=C1N(Cc2cccc(Cl)c2)c2cccn2S(=O)(=O)N1Cc1ccccc1,5,196,> 239,40,< 1
,,O=C1N(Cc2ccc(Cl)cc2Cl)c2cccn2S(=O)(=O)N1Cc1ccccc1,< 1,218,> 273,> 218,< 1
,,O=C1N(Cc2ccc(F)cc2)c2cccn2S(=O)(=O)N1Cc1ccccc1,< 1,150,> 150,> 190,< 1
,,Cc1ccc(CN2C(=O)N(Cc3ccccc3)S(=O)(=O)n3cccc32)cc1,< 1,241,> 241,> 241,< 1
,,N#CCN1C(=O)N(Cc2ccccc2)S(=O)(=O)n2cccc21,< 1,180,> 180,> 187,< 1
,,O=C1N(C/C=C/c2ccccc2)c2cccn2S(=O)(=O)N1Cc1ccccc1,,> 318,> 318,> 318,1
,,Nc1ccn([C@@H]2CS[C@H](CO)O2)c(=O)n1 [LAMIVUDINE],> 47,> 87,5.9,1.8,> 15
,,Cc1ccnc2c1NC(=O)c1cccnc1N2C1CC1 [NEVIRAPINE],,> 15,,,
,,Nc1ccn([C@H]2CC[C@@H](CO)O2)c(=O)n1 [ZALCITABINE],> 68,> 95,,,
